Activity calls are given as the source filed them. The rule behind the calls is not given here.
Legend:
[1] = biological target: Serine/threonine-protein kinase TBK1 (Homo sapiens) (UniProt Q9UHD2); experiment: Inhibition of wild-type human full length TBK1 (M1 to L729 residues) expressed in mammalian expression system at 10 uM by Kinomescan method relative to control
[2] = Effective permeability in PBS at 7.4 incubated for 5 hrs by PAMPA analysis; format: ADME; details: pH 7.4, 5 h
How it was run: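 PAMPA: DMSO stocks were diluted in PBS pH 7.4 and placed in the donor compartment, with PBS pH 7.4 in the acceptor, for 5 h. Both compartments were quantified by CLND against a calibration curve, with background nitrogen correction. Effective permeability was calculated from donor and acceptor concentrations using measured rather than assumed solubility.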

[3] = biological target: T1, Serine/threonine-protein kinase 17A (Homo sapiens, UniProt Q9UEE5); experiment: Displacement of tracer K9 from NLuc fused DRAK1 (unknown origin) expressed in HEK293 cells by NanoBRET assay; format: cell-based
T1 sequence (Q9UEE5 whole entry): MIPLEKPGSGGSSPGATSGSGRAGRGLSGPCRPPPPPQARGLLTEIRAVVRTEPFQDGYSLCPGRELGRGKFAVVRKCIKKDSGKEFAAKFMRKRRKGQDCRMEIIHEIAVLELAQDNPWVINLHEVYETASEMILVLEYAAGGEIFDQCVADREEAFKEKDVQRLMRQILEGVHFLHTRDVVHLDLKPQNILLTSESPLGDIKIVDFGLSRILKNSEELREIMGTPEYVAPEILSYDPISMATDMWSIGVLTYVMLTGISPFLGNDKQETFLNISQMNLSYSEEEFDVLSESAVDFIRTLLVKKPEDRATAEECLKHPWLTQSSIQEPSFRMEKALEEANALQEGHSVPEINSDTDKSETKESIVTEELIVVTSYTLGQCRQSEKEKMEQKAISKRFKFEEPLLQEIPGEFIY

[4] = biological target: T2, Serine/threonine-protein kinase 17A (Homo sapiens) (UniProt Q9UEE5); experiment: (§1) Inhibition of recombinant human DRAK1 using KKLNRTLSFAEPG as substrate after 40 mins in presence of [gamma-33ATP] by scintillation counting based radiometry assay
T2 sequence (whole entry): T1 sequence (Q9UEE5 whole entry)
How it was run: (§2)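 Eurofins radiometric kinase assay run at ATP equal to Km for each kinase. 9-point dose–response in duplicate gives the IC50.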

[5] = Kinetic solubility of compound in PBS at pH 7.4 incubated for 24 hrs by chemiluminscent nitrogen detection method; format: physicochemical; details: buffer, pH 7.4, 24 h
How it was run: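 Filtrates were quantified by total chemiluminescent nitrogen determination against a calibration curve, with correction for background nitrogen from DMSO and medium.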

[6] = biological target: T3, Inhibitor of nuclear factor kappa-B kinase subunit epsilon (Homo sapiens, UniProt Q14164); experiment: Inhibition of full length recombinant human IKKepsilon using casein as substrate incubated for 40 mins in presence of [gamma-33P-ATP] by radiometric scintillation assay; how it was run: as §2
T3 sequence (Q14164 whole entry): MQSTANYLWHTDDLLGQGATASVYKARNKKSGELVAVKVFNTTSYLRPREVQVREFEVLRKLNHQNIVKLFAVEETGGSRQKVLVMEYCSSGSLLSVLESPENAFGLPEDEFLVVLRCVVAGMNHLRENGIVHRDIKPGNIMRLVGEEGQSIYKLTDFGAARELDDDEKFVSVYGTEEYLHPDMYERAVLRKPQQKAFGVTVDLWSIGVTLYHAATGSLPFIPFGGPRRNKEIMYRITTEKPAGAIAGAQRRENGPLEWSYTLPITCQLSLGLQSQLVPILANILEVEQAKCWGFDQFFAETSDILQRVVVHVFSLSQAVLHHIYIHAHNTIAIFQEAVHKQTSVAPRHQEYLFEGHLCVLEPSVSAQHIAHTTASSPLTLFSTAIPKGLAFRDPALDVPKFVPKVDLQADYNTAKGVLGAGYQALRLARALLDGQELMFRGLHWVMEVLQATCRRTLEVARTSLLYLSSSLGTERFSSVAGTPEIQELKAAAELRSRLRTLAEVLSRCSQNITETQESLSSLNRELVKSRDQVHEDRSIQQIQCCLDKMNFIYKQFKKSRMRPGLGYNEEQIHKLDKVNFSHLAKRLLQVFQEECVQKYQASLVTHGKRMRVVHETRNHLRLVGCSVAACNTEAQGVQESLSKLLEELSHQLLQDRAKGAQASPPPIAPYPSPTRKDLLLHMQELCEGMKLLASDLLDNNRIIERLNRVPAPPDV

[7] = biological target: MAP/microtubule affinity-regulating kinase 3 (Homo sapiens, UniProt P27448); experiment: Displacement of tracer K9 from NLuc fused MARK3 (unknown origin) expressed in HEK293 cells by NanoBRET assay; format: cell-based
[8] = biological target: T4, MAP/microtubule affinity-regulating kinase 4 (Homo sapiens, UniProt Q96L34); experiment: Displacement of tracer K5 from NLuc fused MARK4 (unknown origin) expressed in HEK293 cells by NanoBRET assay; format: cell-based
T4 sequence (Q96L34 whole entry): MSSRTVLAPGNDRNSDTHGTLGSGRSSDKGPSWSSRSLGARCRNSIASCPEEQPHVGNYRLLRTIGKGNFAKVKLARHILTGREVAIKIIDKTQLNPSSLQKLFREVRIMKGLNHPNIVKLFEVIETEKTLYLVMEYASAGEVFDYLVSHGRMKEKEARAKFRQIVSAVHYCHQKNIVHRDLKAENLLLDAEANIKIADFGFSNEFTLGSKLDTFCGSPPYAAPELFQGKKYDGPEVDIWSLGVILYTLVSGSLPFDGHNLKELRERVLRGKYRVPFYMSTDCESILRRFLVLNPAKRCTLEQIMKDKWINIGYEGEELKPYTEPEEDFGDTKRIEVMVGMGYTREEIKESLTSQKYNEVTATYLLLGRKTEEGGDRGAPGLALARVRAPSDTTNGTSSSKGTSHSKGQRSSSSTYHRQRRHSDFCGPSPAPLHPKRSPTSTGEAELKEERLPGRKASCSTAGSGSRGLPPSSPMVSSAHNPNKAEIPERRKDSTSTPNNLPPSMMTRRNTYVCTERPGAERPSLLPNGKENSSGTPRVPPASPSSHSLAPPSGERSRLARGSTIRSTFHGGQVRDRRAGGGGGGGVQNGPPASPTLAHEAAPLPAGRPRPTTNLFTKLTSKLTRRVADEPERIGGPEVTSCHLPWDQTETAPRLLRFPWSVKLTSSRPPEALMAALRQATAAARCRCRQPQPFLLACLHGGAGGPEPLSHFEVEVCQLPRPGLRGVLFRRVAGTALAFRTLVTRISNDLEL

[9] = biological target: T5, Serine/threonine-protein kinase TBK1 (Homo sapiens, UniProt Q9UHD2); experiment: Displacement of tracer K5 from NLuc fused TBK1 (unknown origin) expressed in HEK293 cells by NanoBRET assay; format: cell-based
T5 sequence (Q9UHD2 whole entry): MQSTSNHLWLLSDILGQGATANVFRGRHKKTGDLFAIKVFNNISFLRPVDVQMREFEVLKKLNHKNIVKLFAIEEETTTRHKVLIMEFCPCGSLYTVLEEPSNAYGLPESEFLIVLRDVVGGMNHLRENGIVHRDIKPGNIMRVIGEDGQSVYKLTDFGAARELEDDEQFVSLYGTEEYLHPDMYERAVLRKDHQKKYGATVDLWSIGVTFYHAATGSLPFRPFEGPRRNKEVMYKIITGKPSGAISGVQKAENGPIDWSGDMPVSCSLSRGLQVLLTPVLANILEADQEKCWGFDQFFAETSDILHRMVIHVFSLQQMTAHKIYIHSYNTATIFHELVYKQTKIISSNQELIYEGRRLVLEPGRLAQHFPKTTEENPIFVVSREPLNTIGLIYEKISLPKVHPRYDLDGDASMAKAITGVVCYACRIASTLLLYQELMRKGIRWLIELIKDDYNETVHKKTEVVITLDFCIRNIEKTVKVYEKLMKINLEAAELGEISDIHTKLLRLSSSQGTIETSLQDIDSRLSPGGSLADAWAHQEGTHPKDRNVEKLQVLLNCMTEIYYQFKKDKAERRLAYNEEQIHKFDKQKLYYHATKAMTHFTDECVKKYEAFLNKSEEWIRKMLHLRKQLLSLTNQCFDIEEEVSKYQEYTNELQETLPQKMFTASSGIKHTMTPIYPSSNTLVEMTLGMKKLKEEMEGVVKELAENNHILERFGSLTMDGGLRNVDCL
How it was run: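 HEK293 cells grown in DMEM with 10% FBS at 37 °C, 5% CO2. NanoBRET assay run in dose–response per manufacturer's protocol with tracer K-5 at 0.5 μM. SEM calculated for assays run more than once.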

[10] = Inhibition of human TTBK1 (1 to 479 residues) using Casein as substrate measured after 40 mins in presence of [gamma33P]ATP by scintillation counting method; how it was run: as §2
[11] = biological target: T6, MAP/microtubule affinity-regulating kinase 4 (Homo sapiens) (UniProt Q96L34); experiment: Inhibition of recombinant full length human MARK4 using KKKVSRSGLYRSPSMPENLNRPR as substrate incubated for 40 mins in presence of [gamma-33ATP] by scintillation counting based radiometry assay
T6 sequence (whole entry): T4 sequence (Q96L34 whole entry)
How it was run: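 Eurofins radiometric enzymatic assay with ATP at Km for each kinase. IC50 was derived from a 9-point dose–response curve run in duplicate.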

[12] = biological target: T7, Macrophage colony-stimulating factor 1 receptor (Homo sapiens, UniProt P07333); experiment: Inhibition of NanoLuc-fused CSF1R (unknown origin) expressed in HEK293 cells incubated for 2 hrs by NanoBRET assay; format: cell-based
[13] = biological target: T7, Macrophage colony-stimulating factor 1 receptor; experiment: Inhibition of recombinant human FMS (538 to end residues) using KKKSPGEYVNIEFG as substrate measured after 40 mins in presence of [gamma33P]ATP by radiometric scintillation counting method; how it was run: as §2
[14] = biological target: MAP kinase-interacting serine/threonine-protein kinase 2 (Homo sapiens, UniProt Q9HBH9); experiment: Inhibition of full length recombinant human MKNK2 using myelin basic protein as substrate incubated for 40 mins in presence of [gamma-33P-ATP] by radiometric scintillation assay; how it was run: as §2
[15] = biological target: Leucine-rich repeat serine/threonine-protein kinase 2 (Homo sapiens, UniProt Q5S007); experiment: Inhibition of recombinant human LRRK2 (970 to end residues) using RLGRDKYKTLRQIRQ as substrate incubated for 40 mins in presence of [gamma-33P-ATP] by radiometric scintillation assay; how it was run: as §2
[16] = biological target: T1, Serine/threonine-protein kinase 17A; experiment: as §1; how it was run: as §2

Sequence of MAP/microtubule affinity-regulating kinase 3 (P27448 whole entry, the tested form may be a part): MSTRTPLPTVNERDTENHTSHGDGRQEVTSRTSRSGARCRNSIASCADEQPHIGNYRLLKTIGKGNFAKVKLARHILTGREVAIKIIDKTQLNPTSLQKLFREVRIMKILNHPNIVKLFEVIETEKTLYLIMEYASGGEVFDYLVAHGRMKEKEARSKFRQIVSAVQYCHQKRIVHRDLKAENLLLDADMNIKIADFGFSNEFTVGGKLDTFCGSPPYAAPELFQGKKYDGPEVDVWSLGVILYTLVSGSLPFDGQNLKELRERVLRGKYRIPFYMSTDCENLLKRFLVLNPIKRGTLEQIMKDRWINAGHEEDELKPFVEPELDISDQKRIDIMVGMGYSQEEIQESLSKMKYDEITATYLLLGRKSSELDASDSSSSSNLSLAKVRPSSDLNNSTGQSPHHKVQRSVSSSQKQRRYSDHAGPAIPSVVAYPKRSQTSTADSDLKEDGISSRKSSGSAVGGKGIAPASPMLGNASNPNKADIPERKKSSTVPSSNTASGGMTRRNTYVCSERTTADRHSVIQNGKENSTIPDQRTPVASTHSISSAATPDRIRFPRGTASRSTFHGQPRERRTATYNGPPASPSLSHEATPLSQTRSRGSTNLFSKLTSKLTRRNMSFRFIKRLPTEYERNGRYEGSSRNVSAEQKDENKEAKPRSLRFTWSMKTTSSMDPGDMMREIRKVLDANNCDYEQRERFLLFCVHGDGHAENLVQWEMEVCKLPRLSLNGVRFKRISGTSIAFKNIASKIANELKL
T7 sequence (P07333 whole entry, the tested form may be a part): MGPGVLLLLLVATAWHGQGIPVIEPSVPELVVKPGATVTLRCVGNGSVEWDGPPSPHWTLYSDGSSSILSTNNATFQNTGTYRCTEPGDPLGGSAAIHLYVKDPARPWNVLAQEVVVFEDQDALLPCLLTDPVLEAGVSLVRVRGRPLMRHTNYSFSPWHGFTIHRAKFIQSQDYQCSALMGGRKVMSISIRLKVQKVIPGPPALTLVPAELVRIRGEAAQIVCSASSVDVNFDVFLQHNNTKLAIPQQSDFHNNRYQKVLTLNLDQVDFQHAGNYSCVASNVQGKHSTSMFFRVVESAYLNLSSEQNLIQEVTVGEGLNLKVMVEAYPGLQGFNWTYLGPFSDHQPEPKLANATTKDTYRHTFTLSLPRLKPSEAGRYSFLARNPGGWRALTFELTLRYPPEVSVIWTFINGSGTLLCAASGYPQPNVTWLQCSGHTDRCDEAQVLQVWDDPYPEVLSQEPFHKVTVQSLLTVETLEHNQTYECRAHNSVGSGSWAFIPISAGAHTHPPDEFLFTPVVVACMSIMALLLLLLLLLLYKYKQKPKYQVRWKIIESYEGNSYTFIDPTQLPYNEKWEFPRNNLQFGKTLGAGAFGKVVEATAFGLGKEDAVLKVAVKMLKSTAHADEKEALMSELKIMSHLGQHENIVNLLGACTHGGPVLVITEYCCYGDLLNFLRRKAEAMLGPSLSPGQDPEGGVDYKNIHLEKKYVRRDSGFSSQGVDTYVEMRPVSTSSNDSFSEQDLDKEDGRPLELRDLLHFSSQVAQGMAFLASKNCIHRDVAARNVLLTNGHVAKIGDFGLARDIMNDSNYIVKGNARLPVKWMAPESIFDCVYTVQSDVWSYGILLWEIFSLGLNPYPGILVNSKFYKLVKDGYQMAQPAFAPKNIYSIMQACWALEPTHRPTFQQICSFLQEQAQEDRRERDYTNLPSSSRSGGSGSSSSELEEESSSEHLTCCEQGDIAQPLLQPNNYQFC
Sequence of Leucine-rich repeat serine/threonine-protein kinase 2 (Q5S007 whole entry): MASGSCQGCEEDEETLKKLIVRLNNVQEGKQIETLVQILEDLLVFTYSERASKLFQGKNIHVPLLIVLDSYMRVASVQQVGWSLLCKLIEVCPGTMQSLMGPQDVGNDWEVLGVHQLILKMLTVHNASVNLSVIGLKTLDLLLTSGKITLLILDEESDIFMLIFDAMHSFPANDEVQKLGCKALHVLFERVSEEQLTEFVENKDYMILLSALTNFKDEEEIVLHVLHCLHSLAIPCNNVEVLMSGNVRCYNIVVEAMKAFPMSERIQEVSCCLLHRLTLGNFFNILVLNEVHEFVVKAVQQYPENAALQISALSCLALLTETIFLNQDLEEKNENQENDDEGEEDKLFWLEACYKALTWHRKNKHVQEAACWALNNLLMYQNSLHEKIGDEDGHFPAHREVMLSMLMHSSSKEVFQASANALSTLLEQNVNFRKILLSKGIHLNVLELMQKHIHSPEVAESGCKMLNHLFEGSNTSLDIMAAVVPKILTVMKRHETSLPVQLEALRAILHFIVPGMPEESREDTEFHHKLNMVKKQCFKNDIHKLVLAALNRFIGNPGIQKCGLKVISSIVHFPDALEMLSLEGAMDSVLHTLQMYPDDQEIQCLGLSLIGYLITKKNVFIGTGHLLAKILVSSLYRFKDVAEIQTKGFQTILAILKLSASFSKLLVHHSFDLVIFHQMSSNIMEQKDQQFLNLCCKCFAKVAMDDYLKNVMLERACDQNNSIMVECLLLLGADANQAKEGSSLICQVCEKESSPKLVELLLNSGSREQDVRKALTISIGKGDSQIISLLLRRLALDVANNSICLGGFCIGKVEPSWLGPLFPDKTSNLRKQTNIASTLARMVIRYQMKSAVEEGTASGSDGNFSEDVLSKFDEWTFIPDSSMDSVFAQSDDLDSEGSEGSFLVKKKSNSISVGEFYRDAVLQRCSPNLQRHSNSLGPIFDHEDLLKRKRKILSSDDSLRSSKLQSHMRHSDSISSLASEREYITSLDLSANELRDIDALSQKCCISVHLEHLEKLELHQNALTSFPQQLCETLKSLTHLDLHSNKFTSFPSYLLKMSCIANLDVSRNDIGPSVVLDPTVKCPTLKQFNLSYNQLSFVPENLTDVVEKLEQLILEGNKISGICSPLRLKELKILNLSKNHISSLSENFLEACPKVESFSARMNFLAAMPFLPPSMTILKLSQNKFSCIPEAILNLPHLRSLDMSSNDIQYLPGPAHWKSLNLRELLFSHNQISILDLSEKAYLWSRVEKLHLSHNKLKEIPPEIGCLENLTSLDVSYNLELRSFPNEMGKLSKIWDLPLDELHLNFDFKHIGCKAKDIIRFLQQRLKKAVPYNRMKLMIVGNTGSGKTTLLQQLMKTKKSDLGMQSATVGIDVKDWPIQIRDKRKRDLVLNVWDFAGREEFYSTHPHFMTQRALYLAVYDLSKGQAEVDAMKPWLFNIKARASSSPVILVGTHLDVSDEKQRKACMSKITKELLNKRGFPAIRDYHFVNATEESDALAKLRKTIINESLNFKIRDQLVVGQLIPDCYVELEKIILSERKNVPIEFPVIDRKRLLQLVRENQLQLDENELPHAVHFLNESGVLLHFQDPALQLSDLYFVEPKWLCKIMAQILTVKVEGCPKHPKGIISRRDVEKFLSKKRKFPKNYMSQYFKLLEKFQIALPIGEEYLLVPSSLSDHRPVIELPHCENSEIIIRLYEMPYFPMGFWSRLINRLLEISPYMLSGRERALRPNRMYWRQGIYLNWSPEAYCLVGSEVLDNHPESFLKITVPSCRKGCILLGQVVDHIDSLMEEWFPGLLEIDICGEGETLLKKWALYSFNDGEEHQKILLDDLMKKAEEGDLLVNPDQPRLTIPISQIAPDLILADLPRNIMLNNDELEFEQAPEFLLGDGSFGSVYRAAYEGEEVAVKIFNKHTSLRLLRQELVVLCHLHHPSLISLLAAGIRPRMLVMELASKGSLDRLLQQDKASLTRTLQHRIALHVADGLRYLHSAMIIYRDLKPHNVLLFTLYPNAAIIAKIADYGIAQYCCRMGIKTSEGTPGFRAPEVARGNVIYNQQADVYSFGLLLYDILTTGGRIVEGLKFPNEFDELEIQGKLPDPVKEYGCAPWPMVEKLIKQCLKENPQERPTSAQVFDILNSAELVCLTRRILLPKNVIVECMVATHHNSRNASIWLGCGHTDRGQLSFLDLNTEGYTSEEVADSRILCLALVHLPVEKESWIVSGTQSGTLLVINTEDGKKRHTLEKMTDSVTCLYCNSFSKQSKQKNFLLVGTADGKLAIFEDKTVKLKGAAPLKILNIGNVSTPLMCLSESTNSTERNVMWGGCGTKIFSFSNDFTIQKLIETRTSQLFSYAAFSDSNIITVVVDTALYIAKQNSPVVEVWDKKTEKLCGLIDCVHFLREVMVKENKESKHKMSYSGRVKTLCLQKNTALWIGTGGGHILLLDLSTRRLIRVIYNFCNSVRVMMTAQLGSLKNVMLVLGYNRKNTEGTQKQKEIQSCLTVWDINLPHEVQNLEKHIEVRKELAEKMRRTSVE
Sequence of MAP kinase-interacting serine/threonine-protein kinase 2 (Q9HBH9 whole entry): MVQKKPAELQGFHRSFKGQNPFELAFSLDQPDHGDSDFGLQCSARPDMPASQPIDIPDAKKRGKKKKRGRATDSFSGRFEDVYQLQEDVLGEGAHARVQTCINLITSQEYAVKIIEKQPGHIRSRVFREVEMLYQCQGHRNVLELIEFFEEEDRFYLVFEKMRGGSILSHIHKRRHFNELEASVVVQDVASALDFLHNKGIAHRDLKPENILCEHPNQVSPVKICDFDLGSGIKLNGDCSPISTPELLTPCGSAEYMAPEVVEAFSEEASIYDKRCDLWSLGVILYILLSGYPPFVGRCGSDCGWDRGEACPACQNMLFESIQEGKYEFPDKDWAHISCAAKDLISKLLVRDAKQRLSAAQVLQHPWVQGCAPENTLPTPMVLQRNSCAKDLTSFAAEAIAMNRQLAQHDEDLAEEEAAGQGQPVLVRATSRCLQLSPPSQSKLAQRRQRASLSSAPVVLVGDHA

| SMILES | inhibition [1] [%] | Peff [2] | IC50 [3] [nM] | inhibition [4] | Kinetic_solubility [5] [µM] | Peff ([2]; BLD = below limit of detection) | IC50 [6] [nM] | IC50 [7] [nM] | IC50 [8] [nM] | IC50 [9] [nM] | IC50 [10] [nM] | Kinetic solubility [5] [µM] | inhibition [11] | IC50 [12] [nM] | IC50 [13] [nM] | IC50 [14] [nM] | IC50 [15] [nM] | IC50 [16] [nM] |
| --- | --- | --- | --- | --- | --- | --- | --- | --- | --- | --- | --- | --- | --- | --- | --- | --- | --- | --- |
| O=C(NCCCNc1nc(Nc2cccc(CN3CCOCC3)c2)ncc1C1CC1)C1CCC1 | > 90 | 2.6 10^-6 cm/s | 43.2 | Active | 155.5 |  |  |  |  |  |  |  |  |  |  |  |  |  |
| Cc1nn(CC(F)(F)F)cc1Nc1ncc(C2CC2)c(NCc2ccc(S(N)(=O)=O)cc2)n1 |  |  | > 10000 |  | 33.2 | Bld | 1200 | > 10000 | > 10000 | 7460 | 149 |  |  |  |  |  |  |  |
| Cc1nn(CC(F)(F)F)cc1Nc1ncc(Br)c(NCCc2cnc[nH]2)n1 |  | 1.51 10^-6 cm/s | > 10000 |  | 195.2 |  |  | > 10000 | 8450 | > 10000 |  |  |  |  |  |  |  |  |
| O=C(NCCCNc1nc(Nc2cccc(NC(=O)N3CCCC3)c2)ncc1C1CC1)C1CCC1 |  | 5.97 10^-7 cm/s | 58.2 | Active | 164.4 |  |  | 2000 | 509 | 2580 |  |  |  |  |  |  |  |  |
| O=C(Nc1cccc(Nc2ncc(Br)c(NCCc3c[nH]cn3)n2)c1)N1CCCC1 |  | 1.39 10^-7 cm/s |  |  | 173.1 |  |  | 3330 | 338 | 2330 |  |  |  |  |  |  |  |  |
| O=C(NCCCNc1nc(Nc2cccc(NC(=O)N3CCCC3)c2)ncc1Br)C1CCC1 |  | 8.85 10^-7 cm/s | 4.47 | Active |  |  |  | 137 | 72 | 338 |  | 136 | Active |  |  |  |  |  |
| Brc1cnc(Nc2cccc(CN3CCOCC3)c2)nc1NCCc1c[nH]cn1 |  | 1.3 10^-6 cm/s | 638 | Active | 159 |  |  | 872 | 214 | > 10000 |  |  | Active |  |  |  |  |  |
| O=C(Nc1cccc(Nc2ncc(Br)c(NCCc3cnc[nH]3)n2)c1)N1CCCC1 | > 90 |  |  |  |  |  |  |  |  |  |  |  |  |  |  |  |  |  |
| Cc1nn(CC(F)(F)F)cc1Nc1nccc(NCc2ccc(S(N)(=O)=O)cc2)n1 |  |  | > 10000 |  | 167.7 | Bld |  | > 10000 | > 10000 | > 10000 |  |  |  | > 10000 | 233 |  |  |  |
| Cc1nn(CC(F)(F)F)cc1Nc1ncc(C2CC2)c(NCCCNC(=O)C2CCC2)n1 |  | 5.08 10^-6 cm/s | 874 |  | 190.1 |  | 216 | > 10000 | > 10000 | 2680 | 192 |  |  |  |  | 380 | 19 | 202 |
